Source: ChEMBL document CHEMBL1153578, “Synthesis and evaluation of anti-tumor activities of N4 fatty acyl amino acid derivatives of 1-beta-arabinofuranosylcytosine” (Eur J Med Chem, 2009)

Assays:
HeLa = test: Cytotoxicity against human HeLa cells after 48 hrs by MTT assay; type: functional, cell-based
Method in brief: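 HeLa cells were grown in DMEM with 10% FBS and penicillin/streptomycin, seeded at 5 × 10⁴/mL, and treated with 0.5, 1.0, 5.0, 10 and 50 of compound in PBS with 4% DMSO, in triplicate. MTT (5 mg/mL) was added for 4 h at 37 °C without centrifugation, then supernatant removed and formazan dissolved in DMSO. Read at 570 nm (reference 630 nm) with survival normalized to medium-blanked control; IC50 = concentration causing 50% cell death.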

CCRF S-180 [1] = test: Antitumor activity against mouse S180 cells xenografted in ip dosed Kunming mouse assessed as tumor weight after 7 days; type: functional
Method in brief: (§1)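 Kunming mice received 0.2 mL of S180 cells (passaged in mouse abdomen, harvested day 8, 2.0 × 10⁷/mL) and were randomized into groups of 10. Compounds were given at 7.8 mmol/L in 0.5% CMC-Na (solution or suspension), 0.2 mL i.p. daily for 7 days. Mice were then sacrificed and tumors weighed. Inhibition = (mean control weight − mean treated weight)/mean control weight × 100%.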

HL-60 = test: Cytotoxicity against human HL60 cells after 48 hrs by MTT assay; type: functional, cell-based; details: HL-60, 48 h
Method in brief: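 HL-60 cells were grown in RPMI 1640 with 10% FBS and penicillin/streptomycin, seeded at 5 × 10⁴/mL, and exposed to 5 concentrations (0.01–1.00) in PBS with 4% DMSO, in triplicate. MTT was added at 5 mg/mL for 4 h at 37 °C. Plates were centrifuged (1000 r/min, 10 min), supernatant discarded, and crystals dissolved in DMSO. Read at OD 570/630 nm, blank-corrected against control; IC50 = concentration giving 50% cell death.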

[2] = Lipophilicity, log P of the compound; type: physicochemical; details: octanol/water
CCRF S-180 [3] = test: Antitumor activity against mouse S180 cells xenografted in ip dosed Kunming mouse assessed as tumor growth inhibition after 7 days; type: functional; method in brief: as §1

Structure (SMILES)	logP [2]	IC50 (HeLa) [µM]	Activity (CCRF S-180 [1]) [g]	IC50 (HL-60) [µM]	TGI (CCRF S-180 [3]) [%]
CCCCCCCCCCCCCCCCCC(=O)N[C@@H](CCCNC(=N)N)C(=O)Nc1ccn([C@H]2O[C@@H](CO)[C@H](O)[C@H]2O)c(=O)n1	0.61	12.1	1.168	1.7	8.1
CCCCCCCCCCCCCCCCCC(=O)N[C@@H](CCSC)C(=O)Nc1ccn([C@H]2O[C@@H](CO)[C@H](O)[C@H]2O)c(=O)n1	1.09	9	0.438	0.803	65.5
CCCCCCCCCCCCCC(=O)N[C@@H](Cc1ccc(O)cc1)C(=O)Nc1ccn([C@H]2O[C@@H](CO)[C@H](O)[C@H]2O)c(=O)n1	0.9	39.1	1.125	1.71	11.4
CCCCCCCCCCCCCCCCCC(=O)N[C@@H](CCC(=O)O)C(=O)Nc1ccn([C@H]2O[C@@H](CO)[C@H](O)[C@H]2O)c(=O)n1	0.5	19	1.106	1.14	12.9
CCCCCCCCCCCCCC(=O)N[C@@H](CCCNC(=N)N)C(=O)Nc1ccn([C@H]2O[C@@H](CO)[C@H](O)[C@H]2O)c(=O)n1	0.45	32	0.773	0.405	39.2
CCCCCCCCCC(=O)N[C@@H](CCCNC(=N)N)C(=O)Nc1ccn([C@H]2O[C@@H](CO)[C@H](O)[C@H]2O)c(=O)n1	0.76	6	1.071	0.584	15.7
CCCCCCCCCC(=O)N[C@@H](Cc1ccc(O)cc1)C(=O)Nc1ccn([C@H]2O[C@@H](CO)[C@H](O)[C@H]2O)c(=O)n1	0.81	1	1.028	2.98	19.1
CCCCCCCCCCCCCCCCCC(=O)N[C@@H](Cc1ccc(O)cc1)C(=O)Nc1ccn([C@H]2O[C@@H](CO)[C@H](O)[C@H]2O)c(=O)n1	0.97	10	1.06	1.15	16.5
CCCCCCCCCCCCCC(=O)N[C@@H](CCSC)C(=O)Nc1ccn([C@H]2O[C@@H](CO)[C@H](O)[C@H]2O)c(=O)n1	0.88	8.02	0.793	0.272	37.6
CCCCCCCCCCCCCC(=O)N[C@@H](CCC(=O)O)C(=O)Nc1ccn([C@H]2O[C@@H](CO)[C@H](O)[C@H]2O)c(=O)n1	0.25	41	0.958	0.502	24.6
Nc1ccn([C@@H]2O[C@H](CO)[C@@H](O)[C@@H]2O)c(=O)n1 [CYTARABINE]		464		0.118	

The next lines start with results.

logP [2]	Structure (SMILES)	IC50 (HeLa) [µM]	Activity (CCRF S-180 [1]) [g]	IC50 (HL-60) [µM]	TGI (CCRF S-180 [3]) [%]
0.68	CCCCCCCCCC(=O)N[C@@H](CCSC)C(=O)Nc1ccn([C@H]2O[C@@H](CO)[C@H](O)[C@H]2O)c(=O)n1	3	0.944	0.28	25.6
0.91	CCCCCCCCCCCCCCCCCC(=O)N[C@H](C(=O)Nc1ccn([C@H]2O[C@@H](CO)[C@H](O)[C@H]2O)c(=O)n1)C(C)C	13	0.523	31.9	58.9
0.78	CCCCCCCCCC(=O)N[C@H](C(=O)Nc1ccn([C@H]2O[C@@H](CO)[C@H](O)[C@H]2O)c(=O)n1)C(C)C	4.99	1.181	2.04	7
0.9	CCCCCCCCCCCCCC(=O)N[C@H](C(=O)Nc1ccn([C@H]2O[C@@H](CO)[C@H](O)[C@H]2O)c(=O)n1)C(C)C	26	1.163	32.3	8.4
-0.28	CCCCCCCCCC(=O)N[C@@H](CCC(=O)O)C(=O)Nc1ccn([C@H]2O[C@@H](CO)[C@H](O)[C@H]2O)c(=O)n1	5	1.072	1.86	15.6
